According to ChEMBL document CHEMBL1123845 (J Med Chem, 1987):
pIC50: −log10 of the molar value. Active and inactive are the calls of the source. The rule behind the calls is not given here.

What was measured:
Format in all cases: cell-based
[1] = target: T1, Polyunsaturated fatty acid 5-lipoxygenase (Rattus norvegicus) (UniProt P12527); experiment: Compound was evaluated for the inhibition of rat basophilic leukemia-1 (RBL-1) 5-Lipoxygenase at 300 uM
T1 sequence (whole entry): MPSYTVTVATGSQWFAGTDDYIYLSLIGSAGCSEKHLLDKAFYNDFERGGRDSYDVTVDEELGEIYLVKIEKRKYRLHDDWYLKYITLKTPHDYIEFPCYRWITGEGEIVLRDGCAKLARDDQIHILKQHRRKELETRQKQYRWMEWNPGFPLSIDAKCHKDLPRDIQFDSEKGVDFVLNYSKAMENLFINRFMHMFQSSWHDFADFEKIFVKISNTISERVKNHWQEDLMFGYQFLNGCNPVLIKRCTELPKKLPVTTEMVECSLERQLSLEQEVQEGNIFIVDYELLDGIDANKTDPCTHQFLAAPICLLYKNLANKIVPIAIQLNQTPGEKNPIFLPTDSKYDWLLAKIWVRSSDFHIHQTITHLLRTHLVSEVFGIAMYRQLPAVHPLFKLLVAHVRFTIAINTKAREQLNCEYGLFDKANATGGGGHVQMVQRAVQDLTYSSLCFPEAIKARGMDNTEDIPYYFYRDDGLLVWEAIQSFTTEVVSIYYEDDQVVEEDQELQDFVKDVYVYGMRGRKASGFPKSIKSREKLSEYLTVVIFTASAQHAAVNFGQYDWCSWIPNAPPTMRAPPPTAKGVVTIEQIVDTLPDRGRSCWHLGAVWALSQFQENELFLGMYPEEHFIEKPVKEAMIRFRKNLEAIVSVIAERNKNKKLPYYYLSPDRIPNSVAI
Procedure, shortened: (§1)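 Enzyme source: 20000g supernatant of sonicated RBL-1 cells (1.5 × 10⁶ cell equivalents) in pH 6.8 BES/PIPES buffer with EDTA, CaCl₂ and NaCl. Compound or 2% DMSO vehicle preincubated 20 min at 37 °C. Reaction started with 66 μM arachidonic acid carrying [¹⁴C] tracer and run 5 min. Acid stop, ether extraction, then TLC. [¹⁴C]5-HETE counted and corrected by [³H]-5-HETE recovery.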

[2] = target: T2, Polyunsaturated fatty acid 5-lipoxygenase (Rattus norvegicus, UniProt P12527); experiment: Inhibition of rat basophilic leukemia-1 (RBL-1) 5-lipoxygenase
T2 sequence (P12527 whole entry): T1 sequence (whole entry)
Procedure, shortened: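 Enzyme source: 20000g supernatant of sonicated RBL-1 cells (1.5 × 10⁶ cell equivalents) in pH 6.8 BES/PIPES buffer with EDTA, CaCl₂ and NaCl. Compound or 2% DMSO vehicle preincubated 20 min at 37 °C. Acid stop, ether extraction, then TLC. [¹⁴C]5-HETE counted and corrected by [³H]-5-HETE recovery.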

[3] = target: T1, Polyunsaturated fatty acid 5-lipoxygenase (Rattus norvegicus); experiment: Compound was evaluated for the inhibition of rat basophilic leukemia-1 (RBL-1) 5-Lipoxygenase at 30 uM; procedure, shortened: as §1
[4] = target: T1, Polyunsaturated fatty acid 5-lipoxygenase (Rattus norvegicus); experiment: Inhibition of rat basophilic leukemia-1 (RBL-1) 5-Lipoxygenase at 100 uM; procedure, shortened: as §1
[5] = target: T1, Polyunsaturated fatty acid 5-lipoxygenase (Rattus norvegicus); experiment: Compound was evaluated for the inhibition of rat basophilic leukemia-1 (RBL-1) 5-Lipoxygenase at 33 uM; procedure, shortened: as §1
[6] = target: T1, Polyunsaturated fatty acid 5-lipoxygenase (Rattus norvegicus); experiment: (§2) Compound was evaluated for the inhibition of rat basophilic leukemia-1 (RBL-1) 5-Lipoxygenase at 100 uM; NS = no significant activity; procedure, shortened: as §1
[7] = target: T1, Polyunsaturated fatty acid 5-lipoxygenase (Rattus norvegicus); experiment: Compound was evaluated for the inhibition of rat basophilic leukemia-1 (RBL-1) 5-Lipoxygenase at 10 uM; procedure, shortened: as §1
[8] = target: T1, Polyunsaturated fatty acid 5-lipoxygenase (Rattus norvegicus); experiment: Compound was evaluated for the inhibition of rat basophilic leukemia-1 (RBL-1) 5-Lipoxygenase at 75 uM; procedure, shortened: as §1
[9] = target: T2, Polyunsaturated fatty acid 5-lipoxygenase; experiment: as §2; procedure, shortened: as §1
[10] = target: T1, Polyunsaturated fatty acid 5-lipoxygenase (Rattus norvegicus); experiment: Compound was evaluated for the inhibition of rat basophilic leukemia-1 (RBL-1) 5-Lipoxygenase at 40 uM; procedure, shortened: as §1

`CCCCC[C@H](O)/C=C/C=C\CCCCCCCCCC(=O)OC` showed an inhibition [1] of 34%.
`CCCCC/C=C\C/C=C\C/C=C\C=C\C(O)CCCC(=O)O` (stereo not given) was tested, and the pIC50 [2] was 4.11.
`CCCCC[C@H](O)/C=C/C=C\CCCCCCCC(=O)O` showed a pIC50 [2] of 4.09.
With `CCCCC[C@@H](/C=C/C=C\C/C=C\C/C=C\CCCC(=O)O)OO` the pIC50 [2] was 5.47.
For `CCCCC[C@H](O)/C=C\C=C/C/C=C\CCCCCCC(=O)O`, the pIC50 [2] was 4.11.
With `CCCCC[C@H](O)/C=C/C=C\C/C=C\C/C=C\CCCC(=O)OC` the pIC50 [2] was 4.19.
With `CCCCC[C@H](O)/C=C/C=C\CCCCCCCCCC(=O)N(CC)CC` the inhibition [3] was 39%.
For `COC(=O)CCCCC(O)/C=C/C#CCCCCCCCCCC(=O)O` (stereo not given), the inhibition [4] was 22%.
Work on `CCCCC/C=C\C/C=C\C/C=C\C=C\C1CCCC(=O)O1` (stereo not given) yielded a pIC50 [2] of 4.64.
With `CCCCCC(O)/C=C/C=C/CCCCCC(=O)O` (stereo not given) the inhibition [4] was 17%.
With `O=C(O)CCCCCCCCCC#C/C=C/C(O)CC1CCCC1` (stereo not given) the pIC50 [2] was 4.09.
`CCCCCC(/C=C/C=C\CCCCCCCCCC(=O)O)OC(C)=O` (stereo not given) showed a pIC50 [2] of 4.12.
Compound `CCCCC[C@H](O)/C=C/C=C\CCCCCCCC(=O)OC` has an inhibition [1] of 34%.
Compound `CCCCCC1/C=C/C#CCCCCCCCCCC(=O)O1` (stereo not given) has an inhibition [5] of 16%.
Work on `O=C(O)CCCCCCCCC/C=C\C=C\C(O)CCCCCO` (stereo not given) yielded an inhibition [4] of 46%.
In the case of `CCCCCC(O)/C=C\C=C\CCCCCCCCCC(=O)O` (stereo not given), the pIC50 [2] was 4.24.
For `CCCCC[C@H](O)/C=C/C=C\C/C=C/CCCCC(=O)O`, the pIC50 [2] was 4.54.
With `CCCC(O)/C=C/C#CCCCCCCCCC(=O)O` (stereo not given) the inhibition [1] was 46%.
Work on `CCCCCC(O)/C=C/C#CCCCCCCCCCCC(=O)O` (stereo not given) yielded an inhibition [3] of 24%.
`CCCCCC(/C=C/C#CCCCCCCCCCC(=O)O)OC(C)=O` (stereo not given) showed an inhibition [4] of 40%.
Work on `CCCCC[C@H](O)/C=C/C=C\C/C=C\C=C\C(O)CCCC(=O)O` (stereo not given in full) yielded a pIC50 [2] of 3.57.
Work on `CCCCC[C@@H](/C=C/C=C\C/C=C\C/C=C\CCCC(=O)O)OC(C)=O` yielded a pIC50 [2] of 4.77.
`CCCCCC(O)/C=C/C#CCCCCCCCCC(=O)O` (stereo not given) showed a pIC50 [2] of 4.14.
With `CCCCCC(O)/C=C/C#CCCCCCCC(=O)O` (stereo not given) the inhibition [4] was 18%.
For `CCCCCC(O)/C=C/C#CCCCCC(=O)O` (stereo not given), the inhibition [6] was “inactive”.
In the case of `CCCCCC/C=C/C#CCCCCCCCCC(=O)O`, the inhibition [3] was 33%.
For `CCCCCC(O)/C=C/C=C/CCCCCCCCC(=O)O` (stereo not given), the inhibition [4] was 39%.
`CCCCCC(O)/C=C/C=C/CCCCCCC(=O)O` (stereo not given) was tested, and the inhibition [7] was 24%.
In the case of `CCCC(O)/C=C/C=C/CCCCCCCCCC(=O)O` (stereo not given), the pIC50 [2] was 3.80.
With `CCCCC[C@H](O)CCCCCCCCCCCCCC(=O)O` the inhibition [6] was “inactive”.
`CCCCCC(O)/C=C\C=C/CCCCCCCCCC(=O)O` (stereo not given) was tested, and the inhibition [4] was 44%.
`CCCCCC(O)/C=C/C#CCCCCCCCCCC(=O)O` (stereo not given) was tested, and the pIC50 [2] was 4.18.
With `CCCCCC(O)CC/C=C\CCCCCCCCCC(=O)O` (stereo not given) the inhibition [8] was 36%.
Work on `CCCCCCC(O)/C=C/C#CCCCCCCCCCC(=O)O` (stereo not given) yielded a pIC50 [2] of 4.49.
With `O=C(O)CCCCCCCCC/C=C/C=C/C(O)CC1CCCC1` (stereo not given) the pIC50 [2] was 4.21.
`CCCCC[C@@H](/C=C/C=C\C/C=C\C/C=C\CCCC(=O)OC)OC(C)=O` showed a pIC50 [2] of 5.14.
For `CCCCCC(=O)/C=C/C=C\C/C=C\C/C=C\CCCC(=O)O`, the pIC50 [2] was 4.59.
`CCCCCC(O)/C=C/C#CCCCCCC(=O)O` (stereo not given) was tested, and the inhibition [6] was “inactive”.
Compound `CCCCCC1/C=C/C=C\CCCCCCCCCC(=O)O1` (stereo not given) has an inhibition [4] of 42%.
For `CCCCC[C@H](O)/C=C/C=C\C/C=C\C/C=C\CCCC(=O)O` [ICOMUCRET], the pIC50 [2] was 5.14.
`CCCCCC(O)C#C/C=C/CCCCCCCCCC(=O)O` (stereo not given) was tested, and the inhibition [4] was 30%.
`CCCCC[C@H](O)/C=C/C=C\C/C=C\C/C=C\CCCCCC(=O)O` was tested, and the pIC50 [2] was 4.21.
Work on `COC(=O)CCCCC(O)/C=C/C=C/CCCCCCCCCC(=O)O` (stereo not given) yielded an inhibition [4] of 31%.
With `CCCCCC(O)C#CC#CCCCCCCCCCC(=O)O` (stereo not given) the pIC50 [2] was 4.57.
Work on `CCCCCC/C=C/C#CCCCCCCCCCC(=O)O` yielded an inhibition [4] of 48%.
`CCCCCC(O)/C=C/C=C/CCCCCCCCCCC(=O)O` (stereo not given) was tested, and the inhibition [3] was 41%.
`CCCC(O)/C=C/C#CCCCCCCCCCC(=O)O` (stereo not given) gave a pIC50 [2] of 3.59.
With `CCCCCC(O)/C=C/C=C\CCCCCCCCCC(=O)O` (stereo not given) the pIC50 [2] was 4.46.
Work on `CCCCC[C@H](O)/C=C/C=C\C/C=C\C/C=C\CCCCCC(=O)OC` yielded a pIC50 [2] of 5.19.
`CCCCCC(O)c1cccc(OCCCCCCCC(=O)O)c1` (stereo not given) was tested, and the inhibition [4] was 23%.
Compound `CCCCC[C@H](O)/C=C/C=C\CCCCCCCCCC(=O)O` has a pIC50 [2] of 4.59.
With `O=C(O)CCCCCCCCCC#C/C=C/C(O)CCCCC(=O)O` (stereo not given) the inhibition [6] was “inactive”.
`CCCCCC(O)/C=C/C#CCCCCCCCC(=O)O` (stereo not given) was tested, and the inhibition [4] was 24%.
With `CCCCCC(O)/C=C/C=C/CCCCC(=O)O` (stereo not given) the IC50 [9] was “Not Active”.
`CCCCCC(=O)/C=C/C=C\CCCCCCCCCC(=O)O` was tested, and the pIC50 [2] was 4.26.
With `CCCCCC/C=C/C=C\CCCCCCCCCC(=O)O` the inhibition [4] was 16%.
In the case of `CCCCC[C@H](O)/C=C/C=C\C/C=C\C=C\C1CCCC(=O)O1` (stereo not given in full), the pIC50 [2] was 4.60.
With `CCCCCC(O)/C=C/C=C/CCCCCCCCCC(=O)O` (stereo not given) the inhibition [3] was 33%.
Work on `CCCCCCC(O)/C=C/C=C/CCCCCCCCCC(=O)O` (stereo not given) yielded an inhibition [10] of 49%.
For `CCCCCC(O)/C=C/C#CCCCCCCCCCC(=O)N(CC)CC` (stereo not given), the inhibition [3] was 49%.
